Key:
[1] = biological target: T1, AURORA-A (Homo sapiens, UniProt O14965); assay: AURORA-A-NanoLuc target engagement assay; format: binding
T1 sequence (O14965 1-403): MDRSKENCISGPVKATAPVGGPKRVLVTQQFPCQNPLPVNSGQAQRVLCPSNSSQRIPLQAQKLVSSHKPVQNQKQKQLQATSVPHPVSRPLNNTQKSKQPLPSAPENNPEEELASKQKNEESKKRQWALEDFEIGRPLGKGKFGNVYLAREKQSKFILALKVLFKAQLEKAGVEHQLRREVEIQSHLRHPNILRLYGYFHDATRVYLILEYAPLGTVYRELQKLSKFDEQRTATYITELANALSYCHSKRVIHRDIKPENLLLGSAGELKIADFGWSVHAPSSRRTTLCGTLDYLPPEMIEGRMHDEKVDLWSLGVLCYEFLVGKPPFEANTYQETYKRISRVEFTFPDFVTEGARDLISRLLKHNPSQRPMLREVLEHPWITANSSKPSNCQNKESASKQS

[2] = biological target: AURORA-B (Homo sapiens, UniProt Q96GD4); assay: AURORA-B-NanoLuc target engagement assay; format: binding; conditions: AURORA-B EC50 (µM), HEK293 cells, energy transfer probe, 2 hours, mean ± s.e.m, n = 2
[3] = biological target: T1, AURORA-A; assay: Immunoblot of AURORA-A in compound-treated MV4-11 cells; format: cell-based; conditions: 6 hours
[4] = biological target: CEREBLON thalidomide-binding domain (TBD) (Homo sapiens, UniProt Q96SW2); assay: Isothermal titration calorimetry, CEREBLON-TBD into JB170
[5] = biological target: AURORA-A/CEREBLON(TBD) complex (Homo sapiens, UniProt O14965+Q96SW2); assay: Isothermal titration calorimetry, ternary complex; format: binding
[6] = test system: MV4-11 cells; assay: BrdU/PI flow cytometry, cell cycle distribution of MV4-11 cells; format: cell-based, human; conditions: 0.5 µM, 12 hours
How it was run: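 Cells were pulsed with 10 µM BrdU for 1 h, washed in ice-cold PBS and fixed overnight in 80% ethanol at −20 °C. After a 1% BSA/PBS-T wash, they were stained 30 min at 37 °C with RNase A (24 µg/ml) and propidium iodide (54 µM), then analysed by flow cytometry. For IMR5, the EtOH-treated cells of the doxycycline-inducible line served as the non-overexpressing cells.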

[7] = alamarBlue cell viability assay, MV4-11 cells; format: cell-based; conditions: human
How it was run: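 MV4-11 cells (6 x10^3 per well) were exposed for various times, with compound refreshed every 24 h. Viability was read with alamarBlue HS reagent as fluorescence (excitation 550 nm, emission 600 nm).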

[8] = biological target: AURORA-A^K162R (Homo sapiens, UniProt O14965+Q96SW2, I57V/K162R); assay: Immunoblot of HA-tagged kinase-dead AURORA-A^K162R; format: cell-based; conditions: 1 µM, 18 hours
[9] = biological target: AURORA-B^E162T (Homo sapiens, UniProt Q96GD4, E161T); assay: Immunoblot of HA-tagged AURORA-B swap mutant in MV4-11 cells; format: cell-based; conditions: 6 hours
[10] = biological target: T2, ACAD10 (Homo sapiens, UniProt Q6JQN1); assay: Kinobead selectivity profiling: ACAD10; format: binding
T2 sequence (Q6JQN1 1-1059): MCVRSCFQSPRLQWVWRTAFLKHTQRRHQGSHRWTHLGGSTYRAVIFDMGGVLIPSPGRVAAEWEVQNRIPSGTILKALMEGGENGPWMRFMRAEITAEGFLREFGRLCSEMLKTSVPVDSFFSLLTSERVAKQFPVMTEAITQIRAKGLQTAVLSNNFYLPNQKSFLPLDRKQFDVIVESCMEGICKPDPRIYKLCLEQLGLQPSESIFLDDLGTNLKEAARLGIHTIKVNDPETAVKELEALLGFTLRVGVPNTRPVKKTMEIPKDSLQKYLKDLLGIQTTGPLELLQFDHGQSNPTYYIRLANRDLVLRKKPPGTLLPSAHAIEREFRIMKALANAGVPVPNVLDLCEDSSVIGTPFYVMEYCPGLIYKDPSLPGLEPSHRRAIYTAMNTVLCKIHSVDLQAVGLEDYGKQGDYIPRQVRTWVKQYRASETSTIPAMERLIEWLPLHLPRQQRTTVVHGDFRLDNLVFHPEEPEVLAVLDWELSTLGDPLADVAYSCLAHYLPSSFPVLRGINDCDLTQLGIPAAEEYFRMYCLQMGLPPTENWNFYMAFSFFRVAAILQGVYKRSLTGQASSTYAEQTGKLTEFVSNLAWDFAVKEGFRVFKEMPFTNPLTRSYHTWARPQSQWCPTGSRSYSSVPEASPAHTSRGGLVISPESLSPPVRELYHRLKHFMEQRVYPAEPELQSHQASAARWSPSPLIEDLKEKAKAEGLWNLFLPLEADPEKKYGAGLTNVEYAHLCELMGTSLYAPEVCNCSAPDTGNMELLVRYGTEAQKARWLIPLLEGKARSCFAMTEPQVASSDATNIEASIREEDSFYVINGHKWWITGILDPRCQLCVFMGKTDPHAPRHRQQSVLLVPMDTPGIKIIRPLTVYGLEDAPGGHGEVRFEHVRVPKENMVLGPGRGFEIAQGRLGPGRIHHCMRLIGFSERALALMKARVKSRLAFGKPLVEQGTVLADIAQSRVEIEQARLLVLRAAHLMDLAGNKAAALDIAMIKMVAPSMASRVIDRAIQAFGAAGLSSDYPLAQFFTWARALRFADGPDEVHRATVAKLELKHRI

Chain of AURORA-B (Q96GD4 whole entry): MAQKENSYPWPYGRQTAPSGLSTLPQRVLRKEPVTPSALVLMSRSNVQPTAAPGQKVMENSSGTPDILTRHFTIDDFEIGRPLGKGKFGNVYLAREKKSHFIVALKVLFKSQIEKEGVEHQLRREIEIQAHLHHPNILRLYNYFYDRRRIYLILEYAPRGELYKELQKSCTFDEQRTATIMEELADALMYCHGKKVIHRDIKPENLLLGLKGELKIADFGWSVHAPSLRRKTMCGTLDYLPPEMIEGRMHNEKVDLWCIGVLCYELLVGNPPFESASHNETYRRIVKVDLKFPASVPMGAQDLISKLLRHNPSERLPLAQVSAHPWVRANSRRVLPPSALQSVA
Chain of AURORA-B^E162T (Q96GD4 1-345 isoform Q96GD4-5 E162T): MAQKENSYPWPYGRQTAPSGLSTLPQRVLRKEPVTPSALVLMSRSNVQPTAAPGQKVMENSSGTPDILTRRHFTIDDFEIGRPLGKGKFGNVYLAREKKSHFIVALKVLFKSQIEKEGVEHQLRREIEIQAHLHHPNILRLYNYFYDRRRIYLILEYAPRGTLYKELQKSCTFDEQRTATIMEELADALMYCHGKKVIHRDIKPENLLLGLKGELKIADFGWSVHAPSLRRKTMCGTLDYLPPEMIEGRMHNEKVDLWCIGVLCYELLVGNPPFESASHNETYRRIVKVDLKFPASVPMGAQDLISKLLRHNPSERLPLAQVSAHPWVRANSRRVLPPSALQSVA
Chain of AURORA-A^K162R (O14965 whole entry I57V/K162R): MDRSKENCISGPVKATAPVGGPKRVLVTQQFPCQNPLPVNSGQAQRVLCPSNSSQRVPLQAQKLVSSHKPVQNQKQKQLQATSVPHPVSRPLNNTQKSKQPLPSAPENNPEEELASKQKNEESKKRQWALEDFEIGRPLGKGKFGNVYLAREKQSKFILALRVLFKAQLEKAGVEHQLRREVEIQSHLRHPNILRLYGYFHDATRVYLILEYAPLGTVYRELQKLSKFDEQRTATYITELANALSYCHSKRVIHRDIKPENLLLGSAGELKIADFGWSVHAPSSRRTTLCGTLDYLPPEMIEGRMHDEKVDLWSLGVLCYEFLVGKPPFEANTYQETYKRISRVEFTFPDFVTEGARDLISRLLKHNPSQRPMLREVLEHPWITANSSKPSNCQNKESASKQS
Chain of AURORA-A^K162R (Q96SW2 whole entry): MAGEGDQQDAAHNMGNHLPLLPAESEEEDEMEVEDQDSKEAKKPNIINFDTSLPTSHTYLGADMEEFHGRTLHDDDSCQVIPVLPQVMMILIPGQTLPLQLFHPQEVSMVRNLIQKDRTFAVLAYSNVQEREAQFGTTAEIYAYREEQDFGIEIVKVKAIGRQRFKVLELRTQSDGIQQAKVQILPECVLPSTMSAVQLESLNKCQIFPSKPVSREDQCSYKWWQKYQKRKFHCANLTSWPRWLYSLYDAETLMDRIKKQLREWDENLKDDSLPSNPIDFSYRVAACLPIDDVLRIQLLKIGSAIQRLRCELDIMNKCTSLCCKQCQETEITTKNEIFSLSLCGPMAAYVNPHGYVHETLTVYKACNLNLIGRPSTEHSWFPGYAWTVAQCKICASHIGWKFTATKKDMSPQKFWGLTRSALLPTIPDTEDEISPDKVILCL
Chain of AURORA-A^K162R (Q16531 whole entry partner): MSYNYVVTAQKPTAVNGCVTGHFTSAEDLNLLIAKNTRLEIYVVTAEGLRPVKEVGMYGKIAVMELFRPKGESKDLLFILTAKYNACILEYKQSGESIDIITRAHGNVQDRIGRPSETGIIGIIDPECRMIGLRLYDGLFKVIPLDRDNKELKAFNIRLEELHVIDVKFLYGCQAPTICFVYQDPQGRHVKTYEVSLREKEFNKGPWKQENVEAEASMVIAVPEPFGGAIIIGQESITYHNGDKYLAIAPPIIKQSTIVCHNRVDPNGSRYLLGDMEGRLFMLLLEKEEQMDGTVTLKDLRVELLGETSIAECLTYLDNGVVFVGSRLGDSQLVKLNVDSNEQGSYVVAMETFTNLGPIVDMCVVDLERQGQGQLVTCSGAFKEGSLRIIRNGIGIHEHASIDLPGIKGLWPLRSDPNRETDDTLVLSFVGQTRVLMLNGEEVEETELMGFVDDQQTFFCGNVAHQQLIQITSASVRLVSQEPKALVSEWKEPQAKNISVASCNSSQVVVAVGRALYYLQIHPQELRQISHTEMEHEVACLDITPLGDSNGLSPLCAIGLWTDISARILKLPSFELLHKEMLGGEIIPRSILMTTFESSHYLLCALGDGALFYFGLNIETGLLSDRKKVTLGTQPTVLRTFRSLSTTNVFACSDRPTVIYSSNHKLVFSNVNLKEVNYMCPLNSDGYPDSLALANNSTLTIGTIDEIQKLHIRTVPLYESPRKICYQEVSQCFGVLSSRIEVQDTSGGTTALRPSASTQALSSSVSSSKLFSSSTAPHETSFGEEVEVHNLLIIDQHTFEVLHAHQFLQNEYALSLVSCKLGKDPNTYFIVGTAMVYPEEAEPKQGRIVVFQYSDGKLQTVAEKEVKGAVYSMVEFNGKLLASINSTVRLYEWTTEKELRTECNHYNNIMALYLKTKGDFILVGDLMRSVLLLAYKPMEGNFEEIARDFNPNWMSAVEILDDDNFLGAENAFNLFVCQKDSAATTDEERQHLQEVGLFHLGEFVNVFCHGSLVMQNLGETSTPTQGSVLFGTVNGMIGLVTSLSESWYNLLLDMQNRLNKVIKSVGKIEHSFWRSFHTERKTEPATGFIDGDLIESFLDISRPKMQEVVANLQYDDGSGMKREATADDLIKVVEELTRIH
Chain of CEREBLON thalidomide-binding domain (TBD) (Q96SW2 320-428): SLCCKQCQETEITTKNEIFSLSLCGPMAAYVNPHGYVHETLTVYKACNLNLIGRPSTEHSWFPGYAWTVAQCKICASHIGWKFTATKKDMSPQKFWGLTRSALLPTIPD
Chain of AURORA-A/CEREBLON(TBD) complex (Q96SW2 320-428, one chain of several): as the sequence (Q96SW2 320-428) above

COc1cc(Nc2ncc3c(n2)-c2ccc(Cl)cc2C(c2c(F)cccc2OC)=NC3)ccc1C(=O)NCCOCCOCCNC(=O)COc1cccc2c1C(=O)N(C1CCC(=O)NC1=O)C2=O (stereo not drawn) [JB170]
EC50 [1]: 193 nM | difference of affinities for AURORA-A and AURORA-B ([1]; AURORA-A vs AURORA-B, depending on experimental conditions (BRET, Kinobeads)): 3- to 50 fold | EC50 [2]: 1.4 µM | reduction of AURORA-A levels (in words) ([3]; 10 nM): reduced AURORA-A levels modestly | reduction of AURORA-A levels (in words) ([3]; 100 nM and 1 µM): substantial degradation | degrader activity on co-incubation with alisertib or thalidomide [3]: abolished its degrader activity | depletion of AURORA-A under proteasomal inhibition by MG132 ([3]; MG132 10 µM): completely blocked | depletion of AURORA-A under inhibition of cullin neddylation by MLN4924 ([3]; MLN4924 3 µM): completely blocked | Kd [4]: 6880 nM | Kd [5]: 183 nM | cell cycle distribution [6]: delayed or arrested S-phase progression | viability at 72 h, 1 µM [7]: 32% | depletion of AURORA-A^K162R [8]: depleted by JB170 to a similar degree as the unmutated protein | JB170-mediated degradation of AURORA-B^E162T with respect to AURORA-A [9]: strongly attenuated | Kd [10]: 253 nM
